{"source": "paper PMC9435035", "about": "(ACS Omega, 2022)", "key": {"[1]": {"system": "streptozotocin-induced diabetic Wistar rats", "assay": "lipid profile in streptozotocin-induced diabetes", "type": "in vivo, Wistar albino rats", "conditions": "STZ-diabetic rats", "method_in_brief": "(§1)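 STZ-diabetic Wistar rats (n = 8 per group) received test compound at 10 or 20 mg/kg p.o., or glibenclamide 500 μg/kg p.o., once daily for 28 days; controls received vehicle. On day 28, rats were anesthetised with pentobarbital sodium (35 mg/kg) and blood was drawn by cardiac puncture. Serum ALP, SGPT, SGOT, LDL, HDL, TG, total cholesterol, creatinine and insulin were measured. Means ± SEM, one-way ANOVA with Dunnett's test.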"}, "[2]": {"assay": "body weight of STZ-induced diabetic rats", "type": "in vivo, Wistar albino rats", "conditions": "for body weight, day 1: day 1, in g (unit assumed); for body weight, day 7: day 7, in g (unit assumed); for body weight, day 14: day 14, in g (unit assumed); for body weight, day 21: day 21, in g (unit assumed); for body weight, day 28: day 28, in g (unit assumed)", "method_in_brief": "(§2)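 Male Wistar albino rats (170–200 g, 8–10 weeks), fasted overnight, given STZ 50 mg/kg i.p. in 0.1 M citrate buffer, then 10% glucose for 3 days. Tail-vein glucose by glucometer at 72 h; >250 mg/dL counted as diabetic. Body weight and blood glucose on days 1, 7, 14, 21 and 28. Means ± SEM, one-way ANOVA with Dunnett's test.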"}, "Balb/C mice": {"system": "Balb/C mice", "assay": "acute toxicity study in mice", "type": "in vivo", "method_in_brief": "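Two-phase modified Lorke protocol in Balb/C mice (20–25 g), four per group. Phase 1: control given Tween-80 (2%); other groups received oral test compound at 100, 500 or 1000 mg/kg. Phase 2: oral doses of 1250, 1500 and 2000 mg/kg. Animals observed for the first 24 h, then daily for 2 weeks for diarrhea, convulsions, lethargy, sleeping, salivation and tremors, with mortality monitored.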"}, "[3]": {"system": "streptozotocin-induced diabetic Wistar rats", "assay": "antidiabetic activity: blood glucose in STZ-induced diabetes", "type": "in vivo, Wistar albino rats", "method_in_brief": "as §2"}, "α-glucosidase": {"target": "α-glucosidase (Saccharomyces cerevisiae, UniProt P53341)", "sequence (P53341 whole entry)": "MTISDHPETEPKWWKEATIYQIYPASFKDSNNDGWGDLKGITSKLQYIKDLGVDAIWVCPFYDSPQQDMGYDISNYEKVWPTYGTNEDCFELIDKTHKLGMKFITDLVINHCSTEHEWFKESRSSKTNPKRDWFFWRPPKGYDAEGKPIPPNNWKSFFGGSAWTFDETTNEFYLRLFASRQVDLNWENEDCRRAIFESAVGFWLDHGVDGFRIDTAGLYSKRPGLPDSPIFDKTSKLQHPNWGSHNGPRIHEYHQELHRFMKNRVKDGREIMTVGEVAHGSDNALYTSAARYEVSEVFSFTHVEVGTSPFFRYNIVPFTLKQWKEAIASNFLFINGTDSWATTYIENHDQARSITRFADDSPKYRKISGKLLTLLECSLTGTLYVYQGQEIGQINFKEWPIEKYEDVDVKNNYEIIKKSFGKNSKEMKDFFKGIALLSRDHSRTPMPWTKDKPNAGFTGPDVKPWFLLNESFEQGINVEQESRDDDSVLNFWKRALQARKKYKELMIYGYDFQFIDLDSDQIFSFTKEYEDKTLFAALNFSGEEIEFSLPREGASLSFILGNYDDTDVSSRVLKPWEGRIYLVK", "assay": "α-glucosidase inhibitory activity", "type": "biochemical", "conditions": "read-out: glucosidase inhibition IC50 ± SEM; mean ± SEM"}, "[4]": {"system": "overnight fasted normal rats", "assay": "oral glucose tolerance test", "type": "in vivo, Wistar albino rats", "conditions": "OGTT, glucose 3 g/kg oral"}, "[5]": {"system": "streptozotocin-induced diabetic Wistar rats", "assay": "serum profile", "type": "in vivo, Wistar albino rats", "conditions": "STZ-diabetic rats; for (ALP) IU / (SGOT) IU / (SGPT) IU: serum", "method_in_brief": "as §1"}}, "data": [{"substance": "N,N-Dimethyl-4-(4-(p-tolyl)-2,3-dihydrobenzo[b][1,5]thiazepin-2-yl)aniline [14B]", "values": [{"measurement": "HDL", "setting": "[1]; 10 mg/kg for 28 days", "value": "45.25 ± 2.15", "unit": "mg/dL"}, {"measurement": "LDL", "setting": "[1]; 10 mg/kg for 28 days", "value": "129.08 ± 4.06", "unit": "mg/dL"}, {"measurement": "TG", "setting": "[1]; 10 mg/kg for 28 days", "value": "144.11 ± 4.39", "unit": "mg/dL"}, {"measurement": "total CH", "setting": "[1]; 10 mg/kg for 28 days, 10 mg/kg", "value": "149.08 ± 4.12", "unit": "mg/dL"}, {"measurement": "HDL", "setting": "[1]; 20 mg/kg for 28 days", "value": "55.21 ± 2.66", "unit": "mg/dL"}, {"measurement": "LDL", "setting": "[1]; 20 mg/kg for 28 days", "value": "110.41 ± 3.90", "unit": "mg/dL"}, {"measurement": "TG", "setting": "[1]; 20 mg/kg for 28 days", "value": "115.24 ± 4.13", "unit": "mg/dL"}, {"measurement": "total CH", "setting": "[1]; 20 mg/kg for 28 days, 20 mg/kg", "value": "135.11 ± 4.02", "unit": "mg/dL"}, {"measurement": "body weight, day 1", "setting": "[2]; 10 mg/kg", "value": "188.5 ± 4.07"}, {"measurement": "body weight, day 7", "setting": "[2]; 10 mg/kg", "value": "186.8 ± 4.39"}, {"measurement": "body weight, day 14", "setting": "[2]; 10 mg/kg", "value": "187.1 ± 4.33"}, {"measurement": "body weight, day 21", "setting": "[2]; 10 mg/kg", "value": "181.6 ± 4.21"}, {"measurement": "body weight, day 28", "setting": "[2]; 10 mg/kg", "value": "179.3 ± 4.41"}, {"measurement": "body weight, day 1", "setting": "[2]; 20 mg/kg", "value": "189.1 ± 4.19"}, {"measurement": "body weight, day 7", "setting": "[2]; 20 mg/kg", "value": "188.5 ± 4.21"}, {"measurement": "body weight, day 14", "setting": "[2]; 20 mg/kg", "value": "189.2 ± 4.66"}, {"measurement": "body weight, day 21", "setting": "[2]; 20 mg/kg", "value": "183.4 ± 4.18"}, {"measurement": "body weight, day 28", "setting": "[2]; 20 mg/kg", "value": "182.5 ± 4.58"}, {"measurement": "mortality", "setting": "Balb/C mice; maximum oral dose of 2000 mg/kg (b.w.)", "value": "no mortality"}, {"measurement": "toxic effects (diarrhea, convulsions, lethargy, sleeping, salivation, tremor)", "setting": "Balb/C mice; oral up to 2000 mg/kg, observed daily for 2 weeks", "value": "no toxic effects"}, {"measurement": "blood glucose level, day 1", "setting": "[3]; 10 mg/kg p.o. once daily", "value": "369.82 ± 4.12", "unit": "mg/dL"}, {"measurement": "blood glucose level, day 7", "setting": "[3]; 10 mg/kg p.o. once daily", "value": "294.04 ± 4.67", "unit": "mg/dL"}, {"measurement": "blood glucose level, day 14", "setting": "[3]; 10 mg/kg p.o. once daily", "value": "196.39 ± 4.12", "unit": "mg/dL"}, {"measurement": "blood glucose level, day 21", "setting": "[3]; 10 mg/kg p.o. once daily", "value": "151.11 ± 4.39", "unit": "mg/dL"}, {"measurement": "blood glucose level, day 28", "setting": "[3]; 10 mg/kg p.o. once daily, day 28, 10 mg/kg", "value": "134.20 ± 4.21", "unit": "mg/dL"}, {"measurement": "blood glucose level, day 1", "setting": "[3]; 20 mg/kg p.o. once daily", "value": "370.33 ± 3.98", "unit": "mg/dL"}, {"measurement": "blood glucose level, day 7", "setting": "[3]; 20 mg/kg p.o. once daily", "value": "231.69 ± 5.20", "unit": "mg/dL"}, {"measurement": "blood glucose level, day 14", "setting": "[3]; 20 mg/kg p.o. once daily", "value": "158.26 ± 4.67", "unit": "mg/dL"}, {"measurement": "blood glucose level, day 21", "setting": "[3]; 20 mg/kg p.o. once daily", "value": "127.21 ± 4.81", "unit": "mg/dL"}, {"measurement": "blood glucose level, day 28", "setting": "[3]; 20 mg/kg p.o. once daily, day 28, 20 mg/kg", "value": "109.71 ± 4.23", "unit": "mg/dL"}, {"measurement": "IC50", "setting": "α-glucosidase", "value": "3.34 ± 0.27", "unit": "µM"}, {"measurement": "blood glucose level, 0 min", "setting": "[4]; dose 10 mg/kg", "value": "104.21 ± 4.67", "unit": "mg/dL"}, {"measurement": "blood glucose level, 30 min", "setting": "[4]; dose 10 mg/kg", "value": "124.02 ± 4.01", "unit": "mg/dL"}, {"measurement": "blood glucose level, 60 min", "setting": "[4]; dose 10 mg/kg", "value": "119.33 ± 4.63", "unit": "mg/dL"}, {"measurement": "blood glucose level, 90 min", "setting": "[4]; dose 10 mg/kg", "value": "114.98 ± 4.03", "unit": "mg/dL"}, {"measurement": "blood glucose level, 120 min", "setting": "[4]; dose 10 mg/kg", "value": "116.49 ± 4.71", "unit": "mg/dL"}, {"measurement": "blood glucose level, 0 min", "setting": "[4]; dose 20 mg/kg", "value": "103.87 ± 4.18", "unit": "mg/dL"}, {"measurement": "blood glucose level, 30 min", "setting": "[4]; dose 20 mg/kg", "value": "119.61 ± 4.55", "unit": "mg/dL"}, {"measurement": "blood glucose level, 60 min", "setting": "[4]; dose 20 mg/kg", "value": "116.20 ± 4.78", "unit": "mg/dL"}, {"measurement": "blood glucose level, 90 min", "setting": "[4]; dose 20 mg/kg", "value": "112.69 ± 4.11", "unit": "mg/dL"}, {"measurement": "blood glucose level, 120 min", "setting": "[4]; dose 20 mg/kg", "value": "111.61 ± 4.97", "unit": "mg/dL"}, {"measurement": "insulin level", "setting": "[5]; 10 mg/kg for 28 days", "value": "0.690 ± 0.27", "unit": "ng/mL"}, {"measurement": "serum creatinine", "setting": "[5]; 10 mg/kg for 28 days", "value": "0.75 ± 0.36", "unit": "mg/dL"}, {"measurement": "(ALP) IU", "setting": "[5]; 10 mg/kg for 28 days", "value": "210.98 ± 4.39", "unit": "IU"}, {"measurement": "(SGOT) IU", "setting": "[5]; 10 mg/kg for 28 days", "value": "25.56 ± 2.18", "unit": "IU"}, {"measurement": "(SGPT) IU", "setting": "[5]; 10 mg/kg for 28 days", "value": "25.08 ± 2.78", "unit": "IU"}, {"measurement": "insulin level", "setting": "[5]; 20 mg/kg for 28 days", "value": "0.697 ± 0.34", "unit": "ng/mL"}, {"measurement": "serum creatinine", "setting": "[5]; 20 mg/kg for 28 days", "value": "0.72 ± 0.30", "unit": "mg/dL"}, {"measurement": "(ALP) IU", "setting": "[5]; 20 mg/kg for 28 days", "value": "203.51 ± 4.34", "unit": "IU"}, {"measurement": "(SGOT) IU", "setting": "[5]; 20 mg/kg for 28 days", "value": "22.20 ± 2.21", "unit": "IU"}, {"measurement": "(SGPT) IU", "setting": "[5]; 20 mg/kg for 28 days", "value": "22.82 ± 2.91", "unit": "IU"}]}]}
